Experimental findings from ChEMBL document CHEMBL4316633, “The Antiangiogenic Activity of Naturally Occurring and Synthetic Homoisoflavonoids from the Hyacinthaceae ( sensu APGII)” (J Nat Prod, 2019) are described below.

A short description of series [1]: Cytotoxicity against human Y79 cells assessed as reduction in cell number incubated for 44 hrs by alamar blue based fluorescence assay.
A short description of series [2]: Antiproliferative activity against HREC assessed as reduction in cell number incubated for 44 hrs by alamar blue based fluorescence assay. The conditions noted are these: Homo sapiens. Format: functional.
Series [3] in a line: Cytotoxicity against human 92-1 cells assessed as reduction in cell number incubated for 44 hrs by alamar blue based fluorescence assay.
Series [4] can be described thus: Antiproliferative activity against HUVEC assessed as reduction in cell number incubated for 44 hrs by alamar blue based fluorescence assay. The conditions noted are these: human, HUVEC cells. Summed up: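 Primary endothelial cells (HRECs, HUVECs; passage 5–8) in EGM-2; 2,500 cells seeded, 24 h at 37°C, 5% CO2, then compounds 0.5 nM–500 μM for 44 h. alamarBlue added 4 h, fluorescence ex 560/em 590 nm.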

A short description of series [5]: Antiproliferative activity against human ARPE19 assessed as reduction in cell number incubated for 44 hrs by alamar blue based fluorescence assay. Particulars: ARPE-19 cells.

As to `COc1c(O)cc2c(c1O)C(=O)[C@H](Cc1ccc(O)cc1)CO2`, the GI50 at 44 h in series [1], in series [3] and in series [4] was above 100 µM each time. For the same compound, the GI50 in series [2] is above 100 µM.

On to `COc1cc(O)cc2c1C(=O)[C@H](Cc1ccc(O)cc1)CO2`, for which the GI50 at 44 h in series [1], in series [3] and in series [4] was above 100 µM each time. Moreover, the GI50 in series [2] was above 100 µM.

As to `O=C1c2c(O)cc(O)cc2OC[C@H]1Cc1ccc(O)c(O)c1`, the GI50 at 44 h in series [1], in series [3] and in series [4] was above 100 µM throughout. The GI50 in series [2] was above 100 µM.

Regarding `COc1cc(O)c2c(c1)OC[C@]1(Cc3c1cc(OC)c(OC)c3OC)C2=O`, the GI50 at 44 h in series [1], in series [3] and in series [4] was above 100 µM throughout. In addition, the GI50 in series [2] was above 100 µM.

Consider `COc1cc2c(cc1O)C[C@]21COc2cc(O)cc(O)c2C1=O`, for which the 50% growth inhibitory concentration (GI50) at 44 h in series [1], in series [3] and in series [4] was above 100 µM in each case. Also, in series [2], the GI50 was above 100 µM.

Regarding `COc1c(O)cc2c(c1O)C(=O)/C(=C/c1ccc(O)c(O)c1)CO2`, the GI50 at 44 h in series [1], in series [5] and in series [3] was above 100 µM throughout. Also, in series [2], the GI50 was above 100 µM.

Consider `COc1cc2c(c(OC)c1OC)C(=O)/C(=C/c1ccc(Cl)c(O)c1)CO2`, for which the GI50 at 44 h in series [1] was 13 µM; in series [5], 0.73 µM; in series [3] it was 3.6 µM. Moreover, in series [2], the GI50 worked out at 0.11 µM.

Regarding `O=Cc1ccc(O)cc1` [4-HYDROXYBENZALDEHYDE], the GI50 at 44 h in series [1], in series [3] and in series [4] was above 100 µM throughout. For the same compound, the GI50 in series [2] is above 100 µM.

For `COc1c(O)cc2c(c1O)C(=O)[C@H](Cc1ccc(O)c(O)c1)CO2`, the 50% growth inhibitory concentration (GI50) at 44 h in series [1], in series [5] and in series [3] was above 100 µM throughout. The GI50 in series [2] is above 100 µM.

In the case of `COc1cc(O)cc(OC)c1C(=O)/C=C/c1ccc(O)cc1`, the GI50 at 44 h in series [1] and in series [4] was above 100 µM each time. Moreover, the GI50 in series [2] was above 100 µM.

Consider `COc1cc(OC(C)=O)cc2c1C(=O)/C(=C/c1ccc(OC(C)=O)cc1)CO2`, for which the GI50 at 44 h in series [1] was above 100 µM; in series [3], above 100 µM; in series [4] it was 43 µM. Besides, the GI50 in series [2] is 96 µM.

Regarding `COc1ccc2c(c1OC)OC/C(=C\c1ccc(SC)cc1)C2=O`, the GI50 at 44 h was 11 µM in series [1], above 100 µM in series [5] and above 100 µM in series [3]. Also, the GI50 in series [2] was 3.6 µM.

As to `COc1c(O)c(OC)c2c(c1O)OC[C@@H](Cc1ccc(O)cc1)C2=O`, the GI50 at 44 h in series [1], in series [5] and in series [3] was above 100 µM in each case. For the same compound, the GI50 in series [2] was above 100 µM.

Consider `COc1cc2c(cc1O)C[C@]21COc2cc(OC(C)=O)cc(O)c2C1=O`, for which the GI50 at 44 h in series [1], in series [3] and in series [4] was above 100 µM each time. Besides, the GI50 in series [2] is above 100 µM.

Regarding `COc1ccc(C[C@]2(O)COc3cc(O)cc(O)c3C2=O)cc1`, the GI50 at 44 h in series [1], in series [5] and in series [3] was above 100 µM in each case. Also, the GI50 in series [2] was found to be 74 µM.

Consider `COc1ccc(/C=C2\COc3c(OC)c(O)cc(O)c3C2=O)cc1`, for which the GI50 at 44 h in series [1], in series [5] and in series [3] was above 100 µM throughout. In addition, in series [2], the GI50 is above 100 µM.

Consider `COc1ccc(CC2COc3cc(OC)c(OC)c(OC)c3C2=O)cc1O` (racemic), for which the GI50 at 44 h in series [1], in series [5] and in series [3] was above 100 µM in each case. Besides, the GI50 in series [2] is 0.21 µM.

As for `COc1ccc(CC2(O)COc3cc(O)cc(O)c3C2=O)cc1` (configuration not stated), the GI50 at 44 h in series [1], in series [3] and in series [4] was above 100 µM each time. Besides, the GI50 in series [2] is above 100 µM.

`O=C1CCOc2cc(O)cc(O)c21`: the GI50 at 44 h in series [1], in series [3] and in series [4] was above 100 µM throughout. In addition, the GI50 in series [2] is above 100 µM.

Consider `COc1cc2c(cc1O)[C@@]1(COc3cc(O)cc(O)c3C1=O)C2`, for which the GI50 at 44 h in series [1], in series [3] and in series [4] was above 100 µM each time. Further, in series [2], the GI50 is above 100 µM.

`COc1cc(O)cc2c1C(=O)/C(=C/c1ccc(O)c(O)c1)CO2`: the GI50 at 44 h in series [1], in series [3] and in series [4] was above 100 µM in each case. Moreover, the GI50 in series [2] is above 100 µM.

As for `COc1ccc(/C=C2\COc3cc(O)c(O)c(O)c3C2=O)cc1O`, the GI50 at 44 h in series [1] is 23 µM; in series [3], above 100 µM; in series [4] it was 41 µM. In addition, the GI50 in series [2] worked out at 17 µM.

As to `COc1ccc(C[C@@H]2COc3c(OC)c(O)cc(O)c3C2=O)cc1`, the GI50 at 44 h in series [1], in series [5] and in series [3] was above 100 µM in each case. In addition, in series [2], the GI50 is above 100 µM.

With `COc1ccc(C[C@@H]2COc3cc(O)cc(O)c3C2=O)cc1`, the GI50 at 44 h in series [1], in series [3] and in series [4] was above 100 µM in each case. For the same compound, the GI50 in series [2] was above 100 µM.

In the case of `COc1cc(O)cc2c1C(=O)[C@H](Cc1ccc(O)c(O)c1)CO2`, the figures for the GI50 at 44 h in series [1], in series [3] and in series [4] were 25 µM, above 100 µM and 14 µM, respectively. For the same compound, the GI50 in series [2] was above 100 µM.

As to `O=C1c2c(O)cc(O)cc2OC[C@]12Cc1cc3c(cc12)OCO3`, the GI50 at 44 h in series [1], in series [3] and in series [4] was above 100 µM in each case. The GI50 in series [2] is above 100 µM.

As to `COc1ccc(C[C@H]2COc3cc(OC(C)=O)cc(OC(C)=O)c3C2=O)cc1O`, the GI50 at 44 h in series [1] was above 100 µM; in series [3], above 100 µM; in series [4], 92 µM. In series [2], the GI50 was above 100 µM.

`COc1cc(O)c2c(c1)OC[C@]1(Cc3c1cc(OC)c(OC)c3O)C2=O`: the GI50 at 44 h in series [1], in series [3] and in series [4] was above 100 µM in each case. Also, the GI50 in series [2] was above 100 µM.

In the case of `COc1cc2c(cc1O)C[C@]21COc2cc(OC(C)=O)cc(OC(C)=O)c2C1=O`, the GI50 at 44 h in series [1], in series [3] and in series [4] was above 100 µM each time. The GI50 in series [2] is above 100 µM.

With `O=C1c2c(O)cc(O)cc2OC[C@H]1Cc1ccc(O)cc1`, the GI50 at 44 h in series [1], in series [3] and in series [4] was above 100 µM in each case. Also, the 50% growth inhibitory concentration (GI50) in series [2] is above 100 µM.

As to `CC(=O)Oc1cc(C[C@H]2COc3cc(O)cc(O)c3C2=O)ccc1O`, the GI50 at 44 h in series [1], in series [3] and in series [4] was above 100 µM throughout. Further, the GI50 in series [2] was above 100 µM.

Take `COc1c(O)cc(O)c2c1OC/C(=C\c1ccc(O)cc1)C2=O`: the GI50 at 44 h in series [1], in series [3] and in series [4] was above 100 µM throughout. In addition, the GI50 in series [2] is 40 µM.
